Results reported in ChEMBL document CHEMBL1649480, “Farnesol-induced apoptosis in Candida albicans” (2009).
Activity calls are given as the source filed them. The calls are words filed in the database; no cut-off is given here.

Key:
[1] = test system: Candida albicans; assay: Antiproliferative activity against Candida albicans SC5314 assessed as cell killing at 10 uM after 24 hrs by MTS assay; assay type: functional
In short: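 SC5314 grown overnight in YNB (pH 7.0) with 50 mM glucose at 30°C, 120 rpm, washed in PBS. Suspensions at 1 × 10⁷ cells/ml exposed to farnesol at final 0, 10, 40, 100, 200, 300 μM for 24 h at 30°C with shaking, with methanol vehicle controls. MTS reagent added for 4 h at 37°C, A490 read, and % killed cells calculated.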

[2] = test system: Candida albicans; assay: Downregulation of Putative stress response protein expression in Candida albicans SC5314 at 40 uM after 24 hrs by MALDI-TOF MS; assay type: functional, organism-based
In short: (§1)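 Overnight YNB-glucose SC5314 culture, PBS-washed, adjusted to OD600 0.1 and treated 24 h with 40 or 200 μM farnesol (methanol in controls). Proteomes were compared with untreated cells by 2D SDS-PAGE and MALDI-TOF MS, searched against NCBI nonredundant database. Spots were counted as changed at ≥1.5-fold in three independent experiments.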

[3] = test system: Candida albicans; assay: Downregulation of Riboflavin synthase expression in Candida albicans SC5314 at 40 uM after 24 hrs by MALDI-TOF MS; assay type: functional, organism-based; in short: as §1
[4] = test system: Candida albicans; assay: Downregulation of G-beta-like protein expression in Candida albicans SC5314 at 40 uM after 24 hrs by MALDI-TOF MS; assay type: functional, organism-based; in short: as §1
[5] = test system: Candida albicans; assay: Downregulation of ATP synthase subunit D expression in Candida albicans SC5314 at 200 uM after 24 hrs by MALDI-TOF MS; assay type: functional, organism-based; in short: as §1
[6] = test system: Candida albicans; assay: Downregulation of Dihydroxy acid dehydratase expression in Candida albicans SC5314 at 200 uM after 24 hrs by MALDI-TOF MS; assay type: functional, organism-based; in short: as §1
[7] = test system: Candida albicans; assay: Downregulation of Pyruvate kinase expression in Candida albicans SC5314 at 200 uM after 24 hrs by MALDI-TOF MS; assay type: functional, organism-based; in short: as §1
[8] = test system: Candida albicans; assay: Upregulation of Putative mitochondrial aconitate hydratase expression in Candida albicans SC5314 at 40 uM after 24 hrs by MALDI-TOF MS; assay type: functional, organism-based
In short: (§2)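 SC5314 grown overnight at 30°C, 120 rpm, in yeast nitrogen base (pH 7.0) with 50 mM glucose. Cells were washed in PBS and adjusted to OD600 0.1, then treated 24 h with farnesol from a methanol dilution; controls received methanol. Proteomes of treated and untreated cells were compared by 2-D SDS-PAGE and MALDI-TOF MS, with ProFound searches of the NCBI nonredundant database. Spots changed at least 1.5-fold in three independent experiments were counted.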

[9] = test system: Candida albicans; assay: Upregulation of Branched chain amino acid transaminase expression in Candida albicans SC5314 at 40 uM after 24 hrs by MALDI-TOF MS; assay type: functional, organism-based; in short: as §1
[10] = test system: Candida albicans; assay: Upregulation of Catalase A expression in Candida albicans SC5314 at 40 uM after 24 hrs by MALDI-TOF MS; assay type: functional, organism-based; in short: as §1
[11] = test system: Candida albicans; assay: Upregulation of Pyruvate decarboxylase expression in Candida albicans SC5314 at 40 uM after 24 hrs by MALDI-TOF MS; assay type: functional, organism-based; in short: as §2
[12] = test system: Candida albicans; assay: Upregulation of Heat shock protein 70 expression in Candida albicans SC5314 at 40 uM after 24 hrs by MALDI-TOF MS; assay type: functional, organism-based; in short: as §1
[13] = test system: Candida albicans; assay: Upregulation of Heat shock protein 90 homologue expression in Candida albicans SC5314 at 40 uM after 24 hrs by MALDI-TOF MS; assay type: functional, organism-based; in short: as §1
[14] = test system: Candida albicans; assay: Upregulation of Heat shock protein 60 expression in Candida albicans SC5314 at 200 uM after 24 hrs by MALDI-TOF MS; assay type: functional, organism-based; in short: as §1
[15] = test system: Candida albicans; assay: Upregulation of Aldose reductase expression in Candida albicans SC5314 at 200 uM after 24 hrs by MALDI-TOF MS; assay type: functional, organism-based; in short: as §1
[16] = test system: Candida albicans; assay: Upregulation of Putative aspartate aminotransferase expression in Candida albicans SC5314 at 200 uM after 24 hrs by MALDI-TOF MS; assay type: functional, organism-based; in short: as §2
[17] = test system: Candida albicans; assay: Upregulation of Acetyl-CoA hydrolase/transferase expression in Candida albicans SC5314 at 200 uM after 24 hrs by MALDI-TOF MS; assay type: functional, organism-based; in short: as §1
[18] = test system: Candida albicans; assay: Upregulation of Phosphoglycerate mutase expression in Candida albicans SC5314 at 200 uM after 24 hrs by MALDI-TOF MS; assay type: functional, organism-based; in short: as §2
[19] = test system: Candida albicans; assay: Upregulation of NADH-cytochrome b5 reductase expression in Candida albicans SC5314 at 200 uM after 24 hrs by MALDI-TOF MS; assay type: functional, organism-based; in short: as §2
[20] = test system: Candida albicans; assay: Induction of ROS accumulation in mitochondria of Candida albicans SC5314 at 200 uM after 3 hrs by Fluorescence analysis; assay type: functional
In short: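 Cells were exposed 3 h to 40, 100 or 200 μM farnesol, with methanol control and H2O2 positive control. Washed cells were stained 30 min in the dark with a mix of dichlorodihydrofluorescein diacetate, propidium iodide and calcofluor white, then washed and viewed by confocal microscopy. % green (ROS) cells of all cells was scored, with red (necrotic) cells scored separately.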

[21] = test system: Candida albicans; assay: Induction of apoptosis in Candida albicans SC5314 assessed as mitochondrial degradation at 100 uM after 3 hrs by Fluorescence analysis; assay type: functional
In short: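 Farnesol-exposed SC5314 (40, 100, 200 μM; methanol control, H2O2 positive control) stained with a MitoPT mitochondrial permeability transition dye per kit instructions. Cells imaged by confocal microscopy: red mitochondrial aggregates in healthy cells, dispersed green signal in apoptotic cells. Percentage of cells with degradation was recorded.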

[22] = test system: Candida albicans; assay: Induction of apoptosis in Candida albicans SC5314 assessed as activation of caspase activity at 40 uM after 3 hrs by Fluorescence analysis; assay type: functional
In short: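 Active caspases in farnesol-exposed cells (40, 100, 200 μM; methanol control, H2O2 positive control) were detected with a FLICA kit per manufacturer. Cells were examined by confocal microscopy, with green-fluorescing cells counted as caspase-positive and unstained cells as nonapoptotic. Percentage of positive cells was recorded.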

[23] = test system: Candida albicans; assay: Induction of apoptosis in Candida albicans SC5314 at 40 uM after 24 hrs by TUNEL assay; assay type: functional
In short: (§3)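 After 24 h in farnesol (40, 100, 200 μM), cells were PBS-washed, fixed in 4% paraformaldehyde (pH 7.4) 1 h at 20°C, and permeabilized 2 min on ice. They were labeled with 9:1 label:enzyme TUNEL mix 1 h at 37°C in the dark and examined by fluorescence microscopy at 515–565 nm. Flow cytometry counted % positive of 30,000 gated cells, gates set by no-enzyme and DNase-treated controls.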

[24] = test system: Candida albicans; assay: Induction of apoptosis in Candida albicans SC5314 at 200 uM after 24 hrs by TUNEL assay; assay type: functional; in short: as §3
[25] = test system: Candida albicans; assay: Increase in MCA1 expression in Candida albicans SC5314 at 100 uM after 4 hrs by quantitative PCR analysis; assay type: functional, organism-based
In short: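 Log-phase SC5314 exposed 4 h to farnesol (methanol vehicle control). cDNA diluted 1:20 and run in SYBR green real-time PCR: 15 min 95°C, then 35 cycles of 95°C 1 min, 58°C 30 s, 72°C 30 s, with a melt curve check. MCA1 level was calculated by 2^−ΔΔCT against ACT1 and RPP2B reference genes.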

[26] = test system: Candida albicans; assay: Increase in MCA1 expression in Candida albicans SC5314 at 10 mM after 4 hrs by quantitative PCR analysis

CC(C)=CCC/C(C)=C/CC/C(C)=C/CO [FARNESOL] was tested, and the Activity [1] was <10%, the Activity [2] was “Active” and the Activity [3] was “Active”. For the same molecule, the Activity [4] was “Active”, the Activity [5] was “Active” and the Activity [6] was “Active”. For the same molecule, the Activity [7] was “Active”, the Activity [8] was “Active” and the Activity [9] was “Active”. For the same molecule, the Activity [10] was “Active”, the Activity [11] was “Active” and the Activity [12] was “Active”. For the same molecule, the Activity [13] was “Active”, the Activity [14] was “Active” and the Activity [15] was “Active”. For the same molecule, the Activity [16] was “Active”, the Activity [17] was “Active” and the Activity [18] was “Active”. The Activity [19] was “Active”, the Activity [20] was 65% and the Activity [21] was 93%. For the same molecule, the Activity [22] was 5%, the Activity [23] was 2% and the Activity [24] was 14.5%. For the same molecule, the Activity [25] was “inactive” and the Activity [26] was “Active”.
